In ChEMBL document CHEMBL1250448, “Inhibitor hijacking of Akt activation” (Nat Chem Biol, 2009):

Key:
[1] = tested on: Tyrosine-protein kinase ABL1 (Homo sapiens), P00519 [T315I]; test: Inhibition of ABL1 T315I mutant at 1 uM in presence of 10 uM ATP by Select Screen kinase assay relative to untreated control
Summary of the method: (§1)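 Single-point screen at 1 μM against a panel of 220 purified kinases, run by Invitrogen staff as a SelectScreen profiling service. Read-out is percent inhibition of kinase activity.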

[2] = target: Serine/threonine-protein kinase D2 (Homo sapiens) (UniProt Q9BZL6); test: Inhibition of PRKD2 at 1 uM in presence of 10 uM ATP by Select Screen kinase assay relative to untreated control
[3] = target: Aurora kinase A (Homo sapiens) (UniProt O14965); test: Inhibition of STK6 at 1 uM in presence of 10 uM ATP by Select Screen kinase assay relative to untreated control
Summary of the method: (§2)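 Commercial SelectScreen profiling panel of 220 purified kinases. Each kinase was tested at a single inhibitor concentration of 1 μM, and activity was expressed as percent inhibition.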

[4] = tested on: Tyrosine-protein kinase ABL1 (Homo sapiens), P00519 [E255K]; test: Inhibition of ABL1 E255K mutant at 1 uM in presence of 10 uM ATP by Select Screen kinase assay relative to untreated control; summary of the method: as §1
[5] = target: Serine/threonine-protein kinase D1 (Homo sapiens) (UniProt Q15139); test: Inhibition of PRKD1 at 1 uM in presence of 10 uM ATP by Select Screen kinase assay relative to untreated control
[6] = target: Aurora kinase B (Homo sapiens) (UniProt Q96GD4); test: Inhibition of AURKB at 1 uM in presence of 10 uM ATP by Select Screen kinase assay relative to untreated control
[7] = target: Proto-oncogene tyrosine-protein kinase receptor Ret (Homo sapiens) (UniProt P07949); test: Inhibition of RET at 1 uM in presence of 100 uM ATP by Select Screen kinase assay relative to untreated control
Summary of the method: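 Profiling panel of 220 purified kinases (SelectScreen), each compound tested at 1 μM. Read-out is percent inhibition of kinase activity.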

[8] = target: Casein kinase II subunit alpha (Homo sapiens) (UniProt P68400); test: Inhibition of CSNK2A1 at 1 uM in presence of 10 uM ATP by Select Screen kinase assay relative to untreated control
Casein kinase II subunit alpha (Homo sapiens), sequence (P68400 whole entry, looked up): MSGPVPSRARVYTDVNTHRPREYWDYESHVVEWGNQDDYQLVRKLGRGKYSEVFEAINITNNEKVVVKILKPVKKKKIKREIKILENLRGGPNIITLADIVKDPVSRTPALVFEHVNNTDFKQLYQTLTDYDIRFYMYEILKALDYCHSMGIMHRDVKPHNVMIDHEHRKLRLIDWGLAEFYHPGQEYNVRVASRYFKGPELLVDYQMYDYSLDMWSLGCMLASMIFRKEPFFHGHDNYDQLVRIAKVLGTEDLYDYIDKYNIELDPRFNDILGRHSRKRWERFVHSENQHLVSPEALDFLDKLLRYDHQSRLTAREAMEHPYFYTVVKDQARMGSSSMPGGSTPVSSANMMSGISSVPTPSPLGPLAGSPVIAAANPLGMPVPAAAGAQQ
Summary of the method: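 Part of a 220-kinase panel of purified kinases, each tested with compound at 1 μM. Percent inhibition was measured in the Invitrogen SelectScreen profiling assay.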

[9] = target: Serine/threonine-protein kinase PAK 4 (Homo sapiens) (UniProt O96013); test: Inhibition of PAK4 at 1 uM in presence of 10 uM ATP by Select Screen kinase assay relative to untreated control
Serine/threonine-protein kinase PAK 4 (Homo sapiens), sequence (O96013 whole entry, looked up): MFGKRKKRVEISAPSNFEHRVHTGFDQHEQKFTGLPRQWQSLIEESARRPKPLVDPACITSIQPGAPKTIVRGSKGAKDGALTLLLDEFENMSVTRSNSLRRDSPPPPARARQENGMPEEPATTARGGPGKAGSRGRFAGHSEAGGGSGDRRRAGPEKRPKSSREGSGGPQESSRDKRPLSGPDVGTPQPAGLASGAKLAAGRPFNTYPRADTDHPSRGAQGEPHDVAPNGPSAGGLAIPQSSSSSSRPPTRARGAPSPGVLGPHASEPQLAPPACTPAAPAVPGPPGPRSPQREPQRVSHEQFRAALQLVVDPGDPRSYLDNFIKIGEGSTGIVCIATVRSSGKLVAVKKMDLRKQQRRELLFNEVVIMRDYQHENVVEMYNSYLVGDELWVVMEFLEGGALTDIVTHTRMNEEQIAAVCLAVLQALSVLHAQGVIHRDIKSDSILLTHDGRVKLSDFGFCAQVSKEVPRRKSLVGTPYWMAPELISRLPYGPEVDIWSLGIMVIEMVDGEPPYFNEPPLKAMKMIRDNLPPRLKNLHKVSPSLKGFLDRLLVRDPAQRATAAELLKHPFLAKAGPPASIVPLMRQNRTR

[10] = target: Mitogen-activated protein kinase kinase kinase kinase 2 (Homo sapiens) (UniProt Q12851); test: Inhibition of MAP4K2 at 1 uM in presence of 10 uM ATP by Select Screen kinase assay relative to untreated control
Mitogen-activated protein kinase kinase kinase kinase 2 (Homo sapiens), sequence (Q12851 whole entry): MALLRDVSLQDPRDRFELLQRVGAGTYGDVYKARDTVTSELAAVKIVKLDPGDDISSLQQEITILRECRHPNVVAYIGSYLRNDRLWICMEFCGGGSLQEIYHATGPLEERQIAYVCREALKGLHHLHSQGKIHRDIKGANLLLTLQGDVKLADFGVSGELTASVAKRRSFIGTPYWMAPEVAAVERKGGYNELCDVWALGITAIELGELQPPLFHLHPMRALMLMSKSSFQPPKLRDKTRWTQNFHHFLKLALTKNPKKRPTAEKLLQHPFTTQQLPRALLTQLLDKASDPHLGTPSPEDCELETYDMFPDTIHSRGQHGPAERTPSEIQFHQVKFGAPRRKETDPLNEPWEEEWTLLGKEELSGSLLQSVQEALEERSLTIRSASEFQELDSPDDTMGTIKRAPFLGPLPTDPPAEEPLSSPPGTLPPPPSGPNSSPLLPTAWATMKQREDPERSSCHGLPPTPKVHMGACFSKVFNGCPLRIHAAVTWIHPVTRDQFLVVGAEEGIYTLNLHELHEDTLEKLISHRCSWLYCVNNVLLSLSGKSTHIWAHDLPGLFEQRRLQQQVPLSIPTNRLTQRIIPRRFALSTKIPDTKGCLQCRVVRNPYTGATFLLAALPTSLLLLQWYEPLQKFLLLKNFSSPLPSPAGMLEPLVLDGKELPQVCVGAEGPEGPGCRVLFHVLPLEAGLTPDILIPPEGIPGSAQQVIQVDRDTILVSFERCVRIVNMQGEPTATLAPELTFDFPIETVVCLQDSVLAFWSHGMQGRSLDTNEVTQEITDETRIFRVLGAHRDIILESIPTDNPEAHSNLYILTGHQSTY

[11] = target: Calcium/calmodulin-dependent protein kinase type 1D (Homo sapiens) (UniProt Q8IU85); test: Inhibition of CAMK1D at 1 uM in presence of 10 uM ATP by Select Screen kinase assay relative to untreated control; summary of the method: as §1
[12] = target: Ephrin type-B receptor 4 (Homo sapiens) (UniProt P54760); test: Inhibition of EPHB4 at 1 uM in presence of 10 uM ATP by Select Screen kinase assay relative to untreated control; summary of the method: as §1
[13] = target: Mitogen-activated protein kinase 11 (Homo sapiens) (UniProt Q15759); test: Inhibition of MAPK11 at 1 uM in presence of 100 uM ATP by Select Screen kinase assay relative to untreated control
[14] = target: cAMP-dependent protein kinase catalytic subunit PRKX (Homo sapiens) (UniProt P51817); test: Inhibition of PRKX at 1 uM in presence of 10 uM ATP by Select Screen kinase assay relative to untreated control
[15] = target: Serine/threonine-protein kinase Sgk1 (Homo sapiens) (UniProt O00141); test: Inhibition of SGK at 1 uM in presence of 10 uM ATP by Select Screen kinase assay relative to untreated control
Serine/threonine-protein kinase Sgk1 (Homo sapiens), sequence (O00141 whole entry): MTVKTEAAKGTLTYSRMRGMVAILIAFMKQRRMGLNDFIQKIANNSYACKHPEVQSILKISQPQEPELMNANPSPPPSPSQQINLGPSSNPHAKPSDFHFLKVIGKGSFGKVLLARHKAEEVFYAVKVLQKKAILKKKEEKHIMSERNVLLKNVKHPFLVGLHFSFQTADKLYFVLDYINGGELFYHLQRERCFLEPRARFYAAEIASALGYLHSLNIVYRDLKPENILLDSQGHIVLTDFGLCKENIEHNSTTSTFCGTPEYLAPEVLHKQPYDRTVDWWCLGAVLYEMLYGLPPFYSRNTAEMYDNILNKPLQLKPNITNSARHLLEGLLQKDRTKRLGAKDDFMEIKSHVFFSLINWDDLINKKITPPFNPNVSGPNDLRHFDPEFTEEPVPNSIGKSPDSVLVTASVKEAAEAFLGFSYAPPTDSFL

[16] = target: Ribosomal protein S6 kinase alpha-2 (Homo sapiens) (UniProt Q15349); test: Inhibition of RPS6KA2 at 1 uM in presence of 10 uM ATP by Select Screen kinase assay relative to untreated control
[17] = target: Protein kinase C eta type (Homo sapiens) (UniProt P24723); test: Inhibition of PRKCH at 1 uM in presence of 10 uM ATP by Select Screen kinase assay relative to untreated control
[18] = target: Protein kinase C alpha type (Homo sapiens) (UniProt P17252); test: Inhibition of PRKCA at 1 uM in presence of 10 uM ATP by Select Screen kinase assay relative to untreated control
[19] = target: SRSF protein kinase 3 (Homo sapiens) (UniProt Q9UPE1); test: Inhibition of STK23 at 1 uM in presence of 10 uM ATP by Select Screen kinase assay relative to untreated control; summary of the method: as §2
SRSF protein kinase 3 (Homo sapiens), sequence (Q9UPE1 whole entry): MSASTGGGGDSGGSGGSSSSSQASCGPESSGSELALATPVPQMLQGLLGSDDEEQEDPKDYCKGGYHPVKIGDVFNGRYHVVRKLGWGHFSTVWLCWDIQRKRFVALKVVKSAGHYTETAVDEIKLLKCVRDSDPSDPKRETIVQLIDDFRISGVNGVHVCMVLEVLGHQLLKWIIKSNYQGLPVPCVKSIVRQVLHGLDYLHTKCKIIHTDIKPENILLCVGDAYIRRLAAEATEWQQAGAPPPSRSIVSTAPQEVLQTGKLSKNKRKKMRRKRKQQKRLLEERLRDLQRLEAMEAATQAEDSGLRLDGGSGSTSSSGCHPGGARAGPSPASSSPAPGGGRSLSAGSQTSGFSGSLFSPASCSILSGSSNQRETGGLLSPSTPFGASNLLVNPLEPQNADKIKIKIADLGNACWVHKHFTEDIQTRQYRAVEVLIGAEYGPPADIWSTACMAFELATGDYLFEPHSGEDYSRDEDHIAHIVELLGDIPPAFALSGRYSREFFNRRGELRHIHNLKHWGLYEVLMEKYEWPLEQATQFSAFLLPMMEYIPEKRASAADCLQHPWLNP

[20] = target: Serine/threonine-protein kinase PLK2 (Homo sapiens) (UniProt Q9NYY3); test: Inhibition of PLK2 at 1 uM in presence of 10 uM ATP by Select Screen kinase assay relative to untreated control
[21] = target: Protein kinase C theta type (Homo sapiens) (UniProt Q04759); test: Inhibition of PRKCQ at 1 uM in presence of 10 uM ATP by Select Screen kinase assay relative to untreated control
[22] = target: Tyrosine-protein kinase ABL2 (Homo sapiens) (UniProt P42684); test: Inhibition of ABL2 at 1 uM in presence of 10 uM ATP by Select Screen kinase assay relative to untreated control; summary of the method: as §1
[23] = target: Serine/threonine-protein kinase BRSK1 (Homo sapiens) (UniProt Q8TDC3); test: Inhibition of BRSK1 at 1 uM in presence of 10 uM ATP by Select Screen kinase assay relative to untreated control; summary of the method: as §1
[24] = target: Tyrosine-protein kinase JAK3 (Homo sapiens) (UniProt P52333); test: Inhibition of JAK3 at 1 uM in presence of 10 uM ATP by Select Screen kinase assay relative to untreated control
Summary of the method: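 Single-concentration profiling at 1 μM against a panel of 220 purified kinases, run as an outsourced SelectScreen kinase profiling service. Activity is expressed as percent inhibition.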

[25] = target: Serine/threonine-protein kinase D3 (Homo sapiens) (UniProt O94806); test: Inhibition of PRKCN at 1 uM in presence of 10 uM ATP by Select Screen kinase assay relative to untreated control
Serine/threonine-protein kinase D3 (Homo sapiens), sequence (O94806 whole entry): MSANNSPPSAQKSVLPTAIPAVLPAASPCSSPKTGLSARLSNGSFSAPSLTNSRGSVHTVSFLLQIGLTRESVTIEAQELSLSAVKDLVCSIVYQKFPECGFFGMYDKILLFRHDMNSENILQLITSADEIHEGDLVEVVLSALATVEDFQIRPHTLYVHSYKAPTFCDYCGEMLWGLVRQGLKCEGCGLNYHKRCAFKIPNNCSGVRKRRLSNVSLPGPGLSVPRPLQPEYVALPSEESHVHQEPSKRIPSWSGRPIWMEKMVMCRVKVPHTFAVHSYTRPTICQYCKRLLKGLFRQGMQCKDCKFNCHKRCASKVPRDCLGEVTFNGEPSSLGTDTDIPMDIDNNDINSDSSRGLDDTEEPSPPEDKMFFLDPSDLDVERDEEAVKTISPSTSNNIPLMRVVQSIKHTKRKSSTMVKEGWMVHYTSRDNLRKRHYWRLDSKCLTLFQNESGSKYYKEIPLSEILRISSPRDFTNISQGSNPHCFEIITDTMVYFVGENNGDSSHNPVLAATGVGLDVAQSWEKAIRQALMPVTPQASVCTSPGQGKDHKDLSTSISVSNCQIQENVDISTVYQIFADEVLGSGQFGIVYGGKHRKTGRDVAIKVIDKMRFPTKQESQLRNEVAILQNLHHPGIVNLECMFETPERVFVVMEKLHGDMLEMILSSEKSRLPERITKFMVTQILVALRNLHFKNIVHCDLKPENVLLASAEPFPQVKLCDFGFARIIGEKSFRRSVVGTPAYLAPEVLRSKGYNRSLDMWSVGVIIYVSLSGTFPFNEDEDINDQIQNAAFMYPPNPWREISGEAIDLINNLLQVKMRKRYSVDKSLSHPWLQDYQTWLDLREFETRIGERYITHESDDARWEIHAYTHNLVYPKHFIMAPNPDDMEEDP

[26] = target: Ribosomal protein S6 kinase alpha-1 (Homo sapiens) (UniProt Q15418); test: Inhibition of RPS6KA1 at 1 uM in presence of 100 uM ATP by Select Screen kinase assay relative to untreated control
Ribosomal protein S6 kinase alpha-1 (Homo sapiens), sequence (Q15418 whole entry): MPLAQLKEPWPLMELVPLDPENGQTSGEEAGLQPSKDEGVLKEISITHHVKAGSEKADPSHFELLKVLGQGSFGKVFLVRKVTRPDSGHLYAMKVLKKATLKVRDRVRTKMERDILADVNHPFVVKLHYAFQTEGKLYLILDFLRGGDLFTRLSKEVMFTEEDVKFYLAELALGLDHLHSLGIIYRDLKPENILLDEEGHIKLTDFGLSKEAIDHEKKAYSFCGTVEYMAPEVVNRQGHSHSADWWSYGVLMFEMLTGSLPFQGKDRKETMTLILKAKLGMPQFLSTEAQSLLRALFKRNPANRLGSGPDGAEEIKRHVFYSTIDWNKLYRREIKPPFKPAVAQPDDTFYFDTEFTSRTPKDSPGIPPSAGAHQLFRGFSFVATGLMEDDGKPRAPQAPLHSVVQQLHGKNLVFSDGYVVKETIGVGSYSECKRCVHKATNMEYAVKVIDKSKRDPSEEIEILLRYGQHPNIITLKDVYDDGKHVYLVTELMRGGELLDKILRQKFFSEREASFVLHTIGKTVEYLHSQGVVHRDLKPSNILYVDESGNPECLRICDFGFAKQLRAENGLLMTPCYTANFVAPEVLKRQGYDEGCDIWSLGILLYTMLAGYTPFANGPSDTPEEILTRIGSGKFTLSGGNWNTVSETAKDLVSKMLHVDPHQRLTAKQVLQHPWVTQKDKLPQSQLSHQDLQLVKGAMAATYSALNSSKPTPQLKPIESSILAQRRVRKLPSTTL

[27] = target: Serine/threonine-protein kinase Chk1 (Homo sapiens) (UniProt O14757); test: Inhibition of CHEK1 at 1 uM in presence of 10 uM ATP by Select Screen kinase assay relative to untreated control; summary of the method: as §1
Serine/threonine-protein kinase Chk1 (Homo sapiens), sequence (O14757 whole entry): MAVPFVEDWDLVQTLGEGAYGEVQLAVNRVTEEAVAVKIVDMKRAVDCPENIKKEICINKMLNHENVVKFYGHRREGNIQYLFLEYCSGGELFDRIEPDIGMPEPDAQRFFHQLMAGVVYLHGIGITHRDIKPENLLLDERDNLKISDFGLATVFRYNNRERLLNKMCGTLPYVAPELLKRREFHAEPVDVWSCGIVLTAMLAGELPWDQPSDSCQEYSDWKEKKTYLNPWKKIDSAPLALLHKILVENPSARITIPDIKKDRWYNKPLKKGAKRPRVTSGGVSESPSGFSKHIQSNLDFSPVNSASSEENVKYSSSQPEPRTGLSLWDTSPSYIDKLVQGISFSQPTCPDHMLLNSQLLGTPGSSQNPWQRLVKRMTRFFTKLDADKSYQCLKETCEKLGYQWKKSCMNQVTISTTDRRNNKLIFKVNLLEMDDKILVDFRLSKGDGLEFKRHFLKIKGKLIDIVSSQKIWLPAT

O=C(NCCCNc1nc(Nc2cccc(NC(=O)N3CCCC3)c2)ncc1I)c1cccs1
inhibition [1]: 40%
inhibition [2]: 76%
inhibition [3]: 97%
inhibition [4]: 26%
inhibition [5]: 71%
inhibition [6]: 103%
inhibition [7]: 87%
inhibition [8]: 16%
inhibition [9]: 42%
inhibition [10]: 97%
inhibition [11]: 14%
inhibition [12]: 8%
inhibition [13]: 6%
inhibition [14]: 105%
inhibition [15]: 53%
inhibition [16]: 63%
inhibition [17]: 7%
inhibition [18]: 61%
inhibition [19]: 6%
inhibition [20]: 38%
inhibition [21]: 38%
inhibition [22]: 37%
inhibition [23]: 75%
inhibition [24]: 89%
inhibition [25]: 83%
inhibition [26]: 42%
inhibition [27]: 75%

COc1ccccc1N1CCN(c2ncnc3[nH]nc(Br)c23)CC1
inhibition [1]: 8%
inhibition [2]: 4%
inhibition [3]: 22%
inhibition [4]: 5%
inhibition [5]: 5%
inhibition [6]: 20%
inhibition [7]: 41%
inhibition [8]: 18%
inhibition [9]: 9%
inhibition [10]: 18%
inhibition [11]: 24%
inhibition [12]: 11%
inhibition [13]: 4%
inhibition [14]: 21%
inhibition [15]: 13%
inhibition [16]: 55%
inhibition [17]: 8%
inhibition [18]: 21%
inhibition [19]: 3%
inhibition [20]: 24%
inhibition [21]: 15%
inhibition [22]: 4%
inhibition [23]: 29%
inhibition [24]: -1%
inhibition [25]: 18%
inhibition [26]: 63%
inhibition [27]: 19%
